Results from PMC8605766 (ACS chemical neuroscience, 2021).
Where “and” joins values, the source holds several entries; their conditions need not be identical. Equal entries are not always repeated. Blank lines part the entries; values can stand above or below the compound they belong to.

Columns and labels:
[1] = biological target: S1PR1 (Rattus norvegicus, UniProt P48303); assay: In vitro autoradiography of [^3H]CS1P1 in the rat brain and spinal cord; type: binding; conditions: 10 μM NIBR-0213
S1PR1, sequence (P48303 whole entry): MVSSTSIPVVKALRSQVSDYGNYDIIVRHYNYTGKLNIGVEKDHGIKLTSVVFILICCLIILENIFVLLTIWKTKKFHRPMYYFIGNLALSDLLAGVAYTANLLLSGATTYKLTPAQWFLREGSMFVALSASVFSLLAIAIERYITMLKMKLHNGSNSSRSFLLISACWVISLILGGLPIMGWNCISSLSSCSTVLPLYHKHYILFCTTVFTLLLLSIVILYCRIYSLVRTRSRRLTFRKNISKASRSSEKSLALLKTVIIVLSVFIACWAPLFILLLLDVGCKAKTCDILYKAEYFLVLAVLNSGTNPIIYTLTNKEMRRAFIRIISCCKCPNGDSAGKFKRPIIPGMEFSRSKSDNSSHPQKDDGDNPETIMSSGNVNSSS
Procedure, shortened: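 Frozen 14 μm sections from adult SD rat brain and spinal cord, pre-incubated 5 min at RT in HBSS with 10 mM HEPES, 5 mM MgCl₂, 0.2% BSA, 0.1 mM EDTA, pH 7.4. Labelled with 0.5 nM radioligand, 1 h at RT with shaking. […] Washed 3 × 5 min, ice-cold water dip, air-dried overnight. Film exposure 15 days with tritium standards. Specific binding = total − nonspecific in randomly chosen ROIs.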

[2] = tested on: MS patients; conditions: particularly deep gray matter structures; cited from earlier work
[3] = biological target: recombinant human S1PR1 (hS1PR1) membranes (Homo sapiens, UniProt P21453); assay: Competition binding assay against [^3H]CS1P1 with recombinant hS1PR1 membranes; conditions: displacement of 8 nM [^3H]CS1P1, recombinant hS1PR1 membranes
recombinant human S1PR1 (hS1PR1) membranes, sequence (P21453 whole entry): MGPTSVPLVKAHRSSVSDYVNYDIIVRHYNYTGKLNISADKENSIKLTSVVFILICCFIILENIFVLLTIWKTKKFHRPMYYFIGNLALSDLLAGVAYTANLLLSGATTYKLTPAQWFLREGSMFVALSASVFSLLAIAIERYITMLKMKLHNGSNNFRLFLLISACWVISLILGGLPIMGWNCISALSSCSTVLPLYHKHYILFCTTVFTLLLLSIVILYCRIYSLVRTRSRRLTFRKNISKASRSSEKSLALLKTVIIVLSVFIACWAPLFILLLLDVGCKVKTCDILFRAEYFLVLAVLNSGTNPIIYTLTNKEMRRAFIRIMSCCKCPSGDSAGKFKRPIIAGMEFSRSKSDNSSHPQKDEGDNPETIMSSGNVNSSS

Compound: Cc1cc([C@@H](C)Nc2cccc(-c3cc(C)c(C(=O)N[C@@H](C)C(=O)O)c(C)c3)c2)ccc1Cl [NIBR-0213]
blocking of [^3H]CS1P1 radioactivity [1]: can be blocked

Compound: CCCCCCCCc1ccc(CCC(N)(CO)CO)cc1 [fingolimod]
effect on brain atrophy [2]: reduced brain atrophy

Ki [3]: < 10 nM and 5.7 nM
Compound: CCCCCCCCCCCCC/C=C/[C@@H](O)[C@@H](N)COP(=O)(O)O [S1P, Sphingosine-1-phosphate]
